These results are taken from ChEMBL document CHEMBL2062456, “Green synthesis and anti-infective activities of fluorinated pyrazoline derivatives” (2012).

Common to all, as to format: functional
One test deals with Streptococcus pyogenes. Kind of test: Antibacterial activity against Streptococcus pyogenes MTCC 442.
A further test has as its system Staphylococcus aureus. Kind of test: Antibacterial activity against Staphylococcus aureus MTCC 96.
For another test, the system named is Bacillus subtilis. Kind of test: Antibacterial activity against Bacillus subtilis MTCC 441.
A further test concerns Escherichia coli. Kind of test: Antibacterial activity against Escherichia coli MTCC 443.
A further test concerns Aspergillus niger. Kind of test: Antifungal activity against Aspergillus niger MTCC 282.
The subject of test [1] is Mycobacterium tuberculosis. Kind of test: Antitubercular activity against Mycobacterium tuberculosis H37Rv by Lowenstein-Jensen slope method. The essentials:
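Lowenstein–Jensen medium used both to grow the strain and to dilute test drugs. Inoculum adjusted to 1 mg/mL. Compounds were made as 2 mg/mL stocks and diluted with 1% DMSO. Primary screen at 500, 250 and 125; actives were retested at 100 down to 1.5625 (twofold series). MIC is the minimum concentration inhibiting 99% of growth. Vehicle and reference controls were included, and tests were run in duplicate.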

A further test relates to Aspergillus clavatus. Kind of test: Antifungal activity against Aspergillus clavatus MTCC 1323.
Another test deals with Candida albicans. Kind of test: Antifungal activity against Candida albicans MTCC 227.

≈ marks a conversion by molar mass, not a printed value. Where only a bound is given, the exact number is not on record here.

With `O=C(N[C@H](CO)[C@H](O)c1ccc([N+](=O)[O-])cc1)C(Cl)Cl` [CHLORAMPHENICOL], the MIC99 against Streptococcus pyogenes, in the test with Staphylococcus aureus, against Bacillus subtilis and against Escherichia coli was 50 µg/mL (≈ 155 µM) each time.

For the compound `O=C(/C=C/c1cn(-c2ccccc2)nc1-c1ccc(F)cc1)c1ccccc1`, the MIC99 with Streptococcus pyogenes turned out to be 12.5 µg/mL (≈ 33.9 µM); in the test with Aspergillus niger, 50 µg/mL (≈ 136 µM); in test [1], 50 µg/mL (≈ 136 µM); against Staphylococcus aureus, 10 µg/mL (≈ 27.1 µM); in the test on Bacillus subtilis, 25 µg/mL (≈ 67.9 µM); against Escherichia coli, 20 µg/mL (≈ 54.3 µM). In addition, the MIC99 is 50 µg/mL (≈ 136 µM) against Aspergillus clavatus and 25 µg/mL (≈ 67.9 µM) against Candida albicans.

Compound `NNC(=O)c1ccncc1` [ISONIAZID] had an MIC99 in test [1] of 0.2 µg/mL (≈ 1.46 µM).

For the compound `Cc1ccc(C(=O)/C=C/c2cn(-c3ccccc3)nc2-c2ccc(F)cc2)cc1`, the MIC99 with Streptococcus pyogenes is 25 µg/mL (≈ 65.4 µM); in the test on Aspergillus niger, 100 µg/mL (≈ 261 µM); in test [1], 6.25 µg/mL (≈ 16.3 µM); in the test with Staphylococcus aureus, 20 µg/mL (≈ 52.3 µM); with Bacillus subtilis, 20 µg/mL (≈ 52.3 µM); against Escherichia coli, 12.5 µg/mL (≈ 32.7 µM). Also, the results for the MIC99 in the test on Aspergillus clavatus and against Candida albicans were 100 µg/mL (≈ 261 µM) and 50 µg/mL (≈ 131 µM), respectively.

For the compound `O=C(O)c1cn(C2CC2)c2cc(N3CCNCC3)c(F)cc2c1=O` [CIPROFLOXACIN], the MIC99 in the test with Streptococcus pyogenes was 50 µg/mL (≈ 151 µM); against Staphylococcus aureus, 50 µg/mL (≈ 151 µM); in the test on Bacillus subtilis, 25 µg/mL (≈ 75.4 µM); in the test with Escherichia coli, 25 µg/mL (≈ 75.4 µM).

Consider `O=C(/C=C/c1cn(-c2ccccc2)nc1-c1ccc(F)cc1)c1ccc(Cl)cc1`, for which the MIC99 is 20 µg/mL (≈ 49.6 µM) in the test with Streptococcus pyogenes; above 100 µg/mL against Aspergillus niger; 10 µg/mL (≈ 24.8 µM) in test [1]; 25 µg/mL (≈ 62.1 µM) against Staphylococcus aureus; 12.5 µg/mL (≈ 31 µM) in the test with Bacillus subtilis; 6.25 µg/mL (≈ 15.5 µM) against Escherichia coli. Moreover, the MIC99 against Aspergillus clavatus is above 100 µg/mL; with Candida albicans it was 100 µg/mL (≈ 248 µM).

For the compound `Fc1ccc(-c2nn(-c3ccccc3)cc2C2=NNC(c3ccc(F)cc3)C2)cc1` (configuration not stated), the MIC99 against Streptococcus pyogenes is 25 µg/mL (≈ 62.4 µM); with Aspergillus niger it was 50 µg/mL (≈ 125 µM); in test [1], 25 µg/mL (≈ 62.4 µM); in the test on Staphylococcus aureus, 25 µg/mL (≈ 62.4 µM); against Bacillus subtilis, 25 µg/mL (≈ 62.4 µM); with Escherichia coli, 20 µg/mL (≈ 49.9 µM). The MIC99 amounted to 50 µg/mL (≈ 125 µM) against Aspergillus clavatus and 20 µg/mL (≈ 49.9 µM) against Candida albicans.

`O=C(/C=C/c1cn(-c2ccccc2)nc1-c1ccc(F)cc1)c1ccc(Br)cc1`: the MIC99 in the test on Streptococcus pyogenes was 20 µg/mL (≈ 44.7 µM); against Aspergillus niger, above 100 µg/mL; in test [1], 50 µg/mL (≈ 112 µM); against Staphylococcus aureus it was 25 µg/mL (≈ 55.9 µM); in the test on Bacillus subtilis it was 20 µg/mL (≈ 44.7 µM); against Escherichia coli, 20 µg/mL (≈ 44.7 µM). The MIC99 in the test on Aspergillus clavatus was above 100 µg/mL; against Candida albicans it was 10 µg/mL (≈ 22.4 µM).

Consider `CCn1cc(C(=O)O)c(=O)c2cc(F)c(N3CCNCC3)cc21` [NORFLOXACIN], for which the MIC99 in the test on Streptococcus pyogenes, with Staphylococcus aureus, in the test on Bacillus subtilis and with Escherichia coli was 10 µg/mL (≈ 31.3 µM) each time.

NYSTATIN: the MIC99 in the test on Aspergillus niger, in the test on Aspergillus clavatus and with Candida albicans was 100 µg/mL each time.

Consider `Fc1ccc(-c2nn(-c3ccccc3)cc2C2=NNC(c3ccc(Cl)cc3)C2)cc1` (configuration not stated), for which the MIC99 with Streptococcus pyogenes worked out at 20 µg/mL (≈ 48 µM); against Aspergillus niger, 50 µg/mL (≈ 120 µM); in test [1] it was 6.25 µg/mL (≈ 15 µM); against Staphylococcus aureus it was 20 µg/mL (≈ 48 µM); against Bacillus subtilis, 25 µg/mL (≈ 60 µM); against Escherichia coli, 25 µg/mL (≈ 60 µM). Besides, the MIC99 with Aspergillus clavatus was found to be 50 µg/mL (≈ 120 µM); against Candida albicans, 100 µg/mL (≈ 240 µM).

As to `Fc1ccc(-c2nn(-c3ccccc3)cc2C2=NNC(c3ccc(Br)cc3)C2)cc1` (configuration not stated), the MIC99 against Streptococcus pyogenes came to 10 µg/mL (≈ 21.7 µM); against Aspergillus niger it was 10 µg/mL (≈ 21.7 µM); in test [1], 50 µg/mL (≈ 108 µM); with Staphylococcus aureus it was 6.25 µg/mL (≈ 13.5 µM); with Bacillus subtilis, 10 µg/mL (≈ 21.7 µM); with Escherichia coli, 6.25 µg/mL (≈ 13.5 µM). In addition, the MIC99 with Aspergillus clavatus and in the test on Candida albicans was 10 µg/mL (≈ 21.7 µM) throughout.

Turning to `O=C(/C=C/c1cn(-c2ccccc2)nc1-c1ccc(F)cc1)c1ccc(F)cc1`, the MIC99 against Streptococcus pyogenes came out at 10 µg/mL (≈ 25.9 µM); with Aspergillus niger, 20 µg/mL (≈ 51.8 µM); in test [1], 25 µg/mL (≈ 64.7 µM); in the test on Staphylococcus aureus, 6.25 µg/mL (≈ 16.2 µM); in the test with Bacillus subtilis it was 20 µg/mL (≈ 51.8 µM); in the test on Escherichia coli it was 25 µg/mL (≈ 64.7 µM). The MIC99 worked out at 20 µg/mL (≈ 51.8 µM) in the test with Aspergillus clavatus and 100 µg/mL (≈ 259 µM) against Candida albicans.

Take `Cc1ccc(C2CC(c3cn(-c4ccccc4)nc3-c3ccc(F)cc3)=NN2)cc1` (configuration not stated): the MIC99 in the test with Streptococcus pyogenes turned out to be 10 µg/mL (≈ 25.2 µM); in the test on Aspergillus niger it was 100 µg/mL (≈ 252 µM); in test [1], 10 µg/mL (≈ 25.2 µM); in the test on Staphylococcus aureus, 12.5 µg/mL (≈ 31.5 µM); against Bacillus subtilis it was 50 µg/mL (≈ 126 µM); against Escherichia coli, 50 µg/mL (≈ 126 µM). In addition, the MIC99 was 100 µg/mL (≈ 252 µM) in the test with Aspergillus clavatus and 25 µg/mL (≈ 63.1 µM) against Candida albicans.

Consider `Fc1ccc(-c2nn(-c3ccccc3)cc2C2=NNC(c3ccccc3)C2)cc1` (configuration not stated), for which the MIC99 against Streptococcus pyogenes stood at 50 µg/mL (≈ 131 µM); in the test on Aspergillus niger, 50 µg/mL (≈ 131 µM); in test [1], 25 µg/mL (≈ 65.4 µM); in the test on Staphylococcus aureus, 50 µg/mL (≈ 131 µM); in the test on Bacillus subtilis, 20 µg/mL (≈ 52.3 µM); against Escherichia coli, 10 µg/mL (≈ 26.1 µM). The MIC99 against Aspergillus clavatus and in the test with Candida albicans was 50 µg/mL (≈ 131 µM) in each case.

GENTAMICIN: the MIC99 amounted to 0.5 µg/mL against Streptococcus pyogenes, 0.25 µg/mL in the test with Staphylococcus aureus, 1 µg/mL in the test with Bacillus subtilis and 0.05 µg/mL with Escherichia coli.

For the compound `COC1=CC(=O)C[C@@H](C)[C@]12Oc1c(Cl)c(OC)cc(OC)c1C2=O` [GRISEOFULVIN], the MIC99 in the test with Aspergillus niger came out at 100 µg/mL (≈ 283 µM); against Aspergillus clavatus, 100 µg/mL (≈ 283 µM); against Candida albicans it was 500 µg/mL (≈ 1420 µM).

As for `CC1(C)S[C@@H]2[C@H](NC(=O)[C@H](N)c3ccccc3)C(=O)N2[C@H]1C(=O)O` [AMPICILLIN], the MIC99 in the test with Streptococcus pyogenes amounted to 100 µg/mL (≈ 286 µM); in the test with Staphylococcus aureus it was 250 µg/mL (≈ 715 µM); in the test on Bacillus subtilis it was 100 µg/mL (≈ 286 µM); with Escherichia coli, 100 µg/mL (≈ 286 µM).
